Measurements reported in PMC7686291 (Psychopharmacology, 2020).
Structures can show the parent of a compound that is named as a salt.

Tests used:
[1] = system: extracellular 5-HT in nucleus accumbens; experiment: In vivo microdialysis in nucleus accumbens, dialysate 5-HT; set-up: species or system rat; conditions: male rats
Procedure, shortened: (§1)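 Male Sprague-Dawley rats (300–400 g) were fitted with a jugular catheter and a nucleus accumbens guide cannula under pentobarbital (60 mg/kg i.p.), with ≥1 week recovery. Probes (2×0.5 mm) were perfused with Ringers' at 0.6 μL/min overnight. 20-min dialysates were assayed by microbore HPLC-ECD. After three stable baselines: i.v. dose at time zero, threefold higher dose at 60 min. Saline 1 mL/kg controls; n = 7/group; % baseline; dose × time ANOVA, Bonferroni.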

[2] = molecular target: dopamine transporters (DAT) (Rattus norvegicus, UniProt P23977); experiment: Transporter release assay, [3H]MPP+ via DAT, rat brain synaptosomes; type: biochemical; conditions: for Emax: read-out: DAT release %Emax; for Times more potent than MDA at DAT release / Times more potent than MDMA at DAT release: ratio of EC50 values, synaptosomes; for DAT release %Emax: % of maximal release defined with 10 μM tyramine
Procedure, shortened: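 Striatal synaptosomes from male Sprague-Dawley rats, prepared in 10% sucrose containing 1 μM reserpine; no unlabeled blockers added. Loaded 1 h to steady state with 9 nM [3H]MPP+ in Krebs-phosphate buffer; test compound at various concentrations added for 30 min. Ended by rapid vacuum filtration and scintillation counting of filter-bound radioactivity. EC50 by non-linear regression; efficacy relative to maximal release by 10 μM tyramine.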

[3] = molecular target: norepinephrine transporters (NET) (Rattus norvegicus, UniProt Q63380); experiment: Transporter release assay, [3H]MPP+ via NET, rat brain synaptosomes; type: biochemical; conditions: for Emax: read-out: NET release %Emax; for Times more potent than MDA at NET release / Times more potent than MDMA at NET release: ratio of EC50 values, synaptosomes; for NET release %Emax: % of maximal release defined with 10 μM tyramine
Procedure, shortened: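 Male Sprague-Dawley rat whole brain minus striatum and cerebellum gave synaptosomes in 10% sucrose with 1 μM reserpine, 100 nM GBR12935 and citalopram. After 1 h preloading with 9 nM [3H]MPP+ in Krebs-phosphate buffer, incubated 30 min with varied test compound concentrations. Filtration, then scintillation counting of retained radioactivity. EC50 from non-linear regression; efficacy as % of 10 μM tyramine release.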

conscious male rats = experiment: Horizontal ambulation; type: in vivo, rat; conditions: for Duration of behavioral activation (forward ambulation) post-injection: i.v.
Procedure, shortened: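 Conscious, tethered male Sprague-Dawley rats (300–400 g) with jugular catheters were placed overnight in photobeam arenas during accumbens microdialysis. Horizontal-plane movement was counted in 20-min bins over 120 min. Two i.v. injections: first dose at time zero, threefold higher dose 60 min later. Saline (1 mL/kg) controls; n = 7/group. Data normalized to three preinjection bins; dose × time ANOVA versus saline with Bonferroni tests.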

[4] = system: human transporters (DAT, SERT); conditions: cited from earlier work; for DAT/SERT ratio in transfected cells: ref Luethi et al. 2019; for DAT/SERT ratio from uptake inhibition potencies: transfected HEK cells, human transporters, ref Rickli et al. 2015
[5] = molecular target: serotonin transporters (SERT) (Rattus norvegicus, UniProt P31652); experiment: Transporter release assay, [3H]5-HT via SERT, rat brain synaptosomes; type: biochemical; conditions: for Emax: read-out: SERT release %Emax; for SERT release %Emax: % of maximal release defined with 100 μM tyramine
Procedure, shortened: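 Synaptosomes from whole brain minus striatum and cerebellum of male Sprague-Dawley rats, made in 10% sucrose with 1 μM reserpine plus 100 nM GBR12935 and nomifensine. Preloaded 1 h to steady state with 5 nM [3H]5-HT in Krebs-phosphate buffer, then incubated 5 min with test compound at various concentrations. Stopped by vacuum filtration; retained label counted by scintillation. EC50 from non-linear regression; efficacy as % of release by 100 μM tyramine.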

[6] = system: dialysate dopamine in corpus striatum; conditions: oral 0.08 mmol/kg (~17 mg/kg), male CD-1 mice, ref Fuwa et al. 2016; cited from earlier work
mice = conditions: ref Dolan et al. (2017), cited from earlier work
[7] = system: extracellular dopamine in nucleus accumbens; experiment: In vivo microdialysis in nucleus accumbens, dialysate dopamine; set-up: species or system rat; conditions: male rats; for Peak increase of dialysate dopamine above baseline: 1.0 mg/kg i.v. given 60 min after 0.3 mg/kg
Procedure, shortened: as §1

rats = rats trained with MDMA 1.5 mg/kg i.p., ref Dolan et al. (2017), cited from earlier work
[8] = system: dialysate 5-HT in corpus striatum; conditions: ref Fuwa et al. 2016, cited from earlier work
[9] = 3 mg/kg i.v. given 60 min after 1 mg/kg
[10] = 1.0 mg/kg i.v. given 60 min after 0.3 mg/kg
[11] = ratio of EC50 values, synaptosomes

serotonin transporters (SERT), sequence (P31652 whole entry): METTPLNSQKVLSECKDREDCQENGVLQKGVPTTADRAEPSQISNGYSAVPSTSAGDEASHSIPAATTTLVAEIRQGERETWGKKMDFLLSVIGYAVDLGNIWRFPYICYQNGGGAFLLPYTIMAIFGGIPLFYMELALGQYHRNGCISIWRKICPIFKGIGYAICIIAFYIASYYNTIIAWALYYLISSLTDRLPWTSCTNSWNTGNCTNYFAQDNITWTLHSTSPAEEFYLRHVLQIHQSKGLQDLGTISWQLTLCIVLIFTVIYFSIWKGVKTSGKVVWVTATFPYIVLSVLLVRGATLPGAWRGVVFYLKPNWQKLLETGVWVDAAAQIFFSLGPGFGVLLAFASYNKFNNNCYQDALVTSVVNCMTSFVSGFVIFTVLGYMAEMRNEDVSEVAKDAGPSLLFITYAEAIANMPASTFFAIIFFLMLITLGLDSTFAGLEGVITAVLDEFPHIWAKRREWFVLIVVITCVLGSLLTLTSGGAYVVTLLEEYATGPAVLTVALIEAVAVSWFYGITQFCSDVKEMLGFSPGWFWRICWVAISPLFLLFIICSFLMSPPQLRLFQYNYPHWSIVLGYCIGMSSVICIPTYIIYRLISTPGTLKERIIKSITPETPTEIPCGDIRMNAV
dopamine transporters (DAT), sequence (P23977 whole entry): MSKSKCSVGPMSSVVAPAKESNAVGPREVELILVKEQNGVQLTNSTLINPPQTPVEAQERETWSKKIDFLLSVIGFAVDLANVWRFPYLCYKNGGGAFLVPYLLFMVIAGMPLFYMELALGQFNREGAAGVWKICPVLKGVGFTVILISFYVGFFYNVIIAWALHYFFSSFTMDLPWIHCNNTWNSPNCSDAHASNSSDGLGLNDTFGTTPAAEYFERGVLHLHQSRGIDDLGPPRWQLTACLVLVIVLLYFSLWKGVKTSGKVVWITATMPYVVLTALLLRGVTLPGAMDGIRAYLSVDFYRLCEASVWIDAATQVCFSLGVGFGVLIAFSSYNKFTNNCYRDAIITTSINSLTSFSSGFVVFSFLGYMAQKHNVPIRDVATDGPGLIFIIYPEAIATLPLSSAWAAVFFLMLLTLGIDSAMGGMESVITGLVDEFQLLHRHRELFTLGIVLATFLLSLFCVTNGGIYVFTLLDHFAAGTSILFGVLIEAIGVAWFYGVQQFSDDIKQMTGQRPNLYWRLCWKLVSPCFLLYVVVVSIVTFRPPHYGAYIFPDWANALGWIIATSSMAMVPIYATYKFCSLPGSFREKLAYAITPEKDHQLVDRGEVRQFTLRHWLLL
norepinephrine transporters (NET), sequence (Q63380 1-617): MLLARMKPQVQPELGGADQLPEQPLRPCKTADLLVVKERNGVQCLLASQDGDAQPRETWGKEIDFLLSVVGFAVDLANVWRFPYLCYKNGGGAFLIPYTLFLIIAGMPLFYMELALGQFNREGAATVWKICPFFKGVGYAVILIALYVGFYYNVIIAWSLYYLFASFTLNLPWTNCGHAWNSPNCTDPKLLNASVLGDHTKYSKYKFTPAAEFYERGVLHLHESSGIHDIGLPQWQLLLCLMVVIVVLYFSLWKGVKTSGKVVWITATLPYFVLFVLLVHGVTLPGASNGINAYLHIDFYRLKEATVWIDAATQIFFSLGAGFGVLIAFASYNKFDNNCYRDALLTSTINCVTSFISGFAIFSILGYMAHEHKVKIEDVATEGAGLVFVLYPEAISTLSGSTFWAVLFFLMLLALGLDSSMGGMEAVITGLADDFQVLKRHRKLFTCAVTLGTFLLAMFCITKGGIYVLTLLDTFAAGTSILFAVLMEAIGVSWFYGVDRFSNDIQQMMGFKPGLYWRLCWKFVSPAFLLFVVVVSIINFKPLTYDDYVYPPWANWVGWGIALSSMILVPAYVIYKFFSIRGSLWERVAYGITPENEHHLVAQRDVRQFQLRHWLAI

| SMILES | EC50 [2] [nM] | Emax [2] [%] | EC50 [3] [nM] | Emax [3] [%] | Duration of behavioral activation (forward ambulation) post-injection (conscious male rats) | DAT/SERT ratio in transfected cells [4] | EC50 [5] [nM] | Emax [5] [%] | Peak effect on dialysate 5-HT above baseline [1, 10] [fold] | Times more potent than MDA at DAT release [2] [fold] | Peak increase of dialysate dopamine above baseline [7] [fold] | Times more potent than MDA at NET release [3] | Peak effect on ambulation above baseline (conscious male rats; [10]) [fold] | DAT/SERT ratio from uptake inhibition potencies [4] | Times more potent than MDA at SERT release [5, 11] [fold] | DAT release %Emax [2] [%] | Times more potent than MDMA at DAT release [2] | NET release %Emax [3] [%] | Times more potent than MDMA at NET release [3] [times] | SERT release %Emax [5] [%] | further results |
| --- | --- | --- | --- | --- | --- | --- | --- | --- | --- | --- | --- | --- | --- | --- | --- | --- | --- | --- | --- | --- | --- |
| CC(N)Cc1ccc2c(c1)OCO2 (racemic) [MDA, (±)-3,4-Methylenedioxyamphetamine HCl, reference compound] | 106 ± 7 | 104 | 47 ± 7 | 91 | at least 2 h | 0.25 | 162 ± 28 | 109 | – | – | – | – | – | – | – | – | – | – | – | – | Peak effect on dialysate 5-HT above baseline ([1]; 1 mg/kg i.v., first dose): 4.6 fold; Peak effect on dialysate 5-HT above baseline [1, 9]: 11.2 fold; Fold less potent than 5-APB and 6-APB at increasing dialysate 5-HT ([1]; in vivo microdialysis, i.v.): 3 fold; Effect on locomotion vs saline (post hoc analysis) (conscious male rats; 1 mg/kg i.v., first dose): did not significantly increase locomotion; Peak effect on ambulation above baseline (conscious male rats; [9]): 30 fold; Ambulation above baseline at the 120 min point (conscious male rats; 60 min after 3 mg/kg i.v.): about 18 fold |
| CNC(C)Cc1ccc2c(c1)OCO2 (racemic) [MDMA, (±)-3,4-methylenedioxymethamphetamine HCl, reference compound] | 120 ± 8 | 101 | 90 ± 13 | 99 | – | 0.12 | 85 ± 16 | 104 | – | – | – | – | – | – | – | – | – | – | – | – | – |
| CC(N)Cc1ccc2occc2c1 (stereo not shown) [5-APB, 1-(1-Benzofuran-5-yl)propan-2-amine] | 31 ± 3 | 103 | 21 ± 4 | 103 | at least 2 h | – | 19 ± 2 | 104 | 17.7 | 3.4 | 6.7 | 2–3 times | 21 | 0.05 | 8.5 | – | – | – | – | – | Increase of dialysate 5-HT ([1]; 20 min after 0.3 mg/kg i.v.): 5.7 fold; Dialysate 5-HT above baseline at the 120 min point ([1]; 120 min point, 60 min after 1.0 mg/kg i.v.): 11.3 fold; Increase in dialysate dopamine [6]: 8 fold; ED50 for increase of forward locomotion (mice; i.p.): 3.27 mg/kg; Potency to stimulate activity, fold greater than that of MDMA (mice; Gatch et al. 2019): at least 3 fold; Effect on dialysate dopamine vs saline (post hoc test) ([7]; 0.3 mg/kg i.v.): failed to significantly increase dopamine levels; Ambulation above baseline at the 120 min point (conscious male rats; 60 min after 1.0 mg/kg i.v.): 14.0 fold; ED50 to substitute for the MDMA stimulus cue (rats; i.p.): 0.27 mg/kg; Substitution for the discriminative stimulus effects of MDMA (rats): fully substitutes; Times more potent than 5-MAPB at SERT release [5, 11]: 3.4 times; Increase in dialysate 5-HT ([8]; oral 0.08 mmol/kg (~17 mg/kg), corpus striatum, male CD-1 mice): 23 fold; Time the rise in extracellular 5-HT was maintained post-injection ([8]; oral 0.08 mmol/kg, mice): up to 3 h |
| CNC(C)Cc1ccc2occc2c1 (stereo not shown) [5-MAPB] | – | – | – | – | – | – | – | – | – | – | – | – | – | – | – | 103 | at least 3 times | 99 | ≥ 3.75 | 103 | Times more potent than MDMA at SERT release [5, 11]: up to 2.5 times |
| CC(N)Cc1ccc2ccoc2c1 (stereo not shown) [6-APB, 1-(1-benzofuran-6-yl)propan-2-amine] | 10 ± 1 | 101 | 14 ± 2 | 98 | at least 2 h | – | 36 ± 5 | 100 | 16 | 10 | 8.4 | 2–3 times | 24 | 0.29 | 4.5 | – | – | – | – | – | Increase of dialysate dopamine ([7]; 20 min after 0.3 mg/kg i.v.): 2.6 fold; Increase of dialysate dopamine ([7]; 40 min after 0.3 mg/kg i.v.): 3.3 fold; Effect on locomotion vs saline (post hoc analysis) (conscious male rats; 0.3 mg/kg i.v.): failed to result in significant increases in locomotion |
| CNC(C)Cc1ccc2ccoc2c1 (stereo not shown) [6-MAPB] | – | – | – | – | – | – | – | – | – | – | – | – | – | – | – | 106 | at least 3 times | 100 | ≥ 3.75 | 106 | Times more potent than MDMA at SERT release [5, 11]: up to 2.5 times |
